Only some compounds are listed: those with a hit (about 2% of all), similar ones and a draw of the others.
EBV LMP1 NFkB: Epstein-Barr LMP1 NF-kappaB reporter inhibition; LMP1-induced NF-kappaB luciferase reporter cells, luminescence; inhibition, % at 12.5 µM; 0.69% of 350,000 active; in the data active = inhibition above about 41%;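 also: 0% = neutral control wells and 100% = reference inhibitor control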
NR2E3 ag-1: agonists of human nuclear receptor NR2E3 | Q9Y5X4 | GST-NR2E3/biotin-RetCOR TR-FRET, 1536-well | inhibition of corepressor binding, % at 4.78 µM | 0.12% of 320,000 active;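 active = percent inhibition above the cutoff of mean plus 3 SD of all tested compounds, set per screening campaign, cut at about 20% in these data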;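 also: 0% = DMSO wells and 100% = biotin wells as full block of FRET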
Target sequence (Q9Y5X4 whole entry, looked up): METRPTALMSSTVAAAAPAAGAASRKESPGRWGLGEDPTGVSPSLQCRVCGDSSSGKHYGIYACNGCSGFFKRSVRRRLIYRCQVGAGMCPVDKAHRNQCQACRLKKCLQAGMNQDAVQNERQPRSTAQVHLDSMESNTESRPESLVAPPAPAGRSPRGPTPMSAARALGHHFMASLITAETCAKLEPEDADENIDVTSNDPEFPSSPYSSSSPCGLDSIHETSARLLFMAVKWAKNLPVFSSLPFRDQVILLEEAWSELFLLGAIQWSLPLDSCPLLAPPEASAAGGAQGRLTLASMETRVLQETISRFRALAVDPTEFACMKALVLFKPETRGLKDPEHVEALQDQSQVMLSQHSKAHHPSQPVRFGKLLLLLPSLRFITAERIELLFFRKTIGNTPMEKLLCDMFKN
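System: GST-NR2E3 and biotin-RetCOR proteins; probe or stimulus: 7 nM biotin-RetCOR; doses: compound at 4.8 µM, single dose; schedule: Compound–protein incubation for 5 h at 4 °C; detection: time-resolved FRET; read-out: percent inhibition; controls: biotin wells as high control, 0.6% DMSO wells as low control; format: 1536-well plates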
TROY signal inh: inhibitors of TROY-dependent NF-kB signaling | Q293 LMP1-TROYcd NF-kB luciferase reporter, 4 h | inhibition, % at 10 µM | 0.98% of 360,000 active;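 active = compounds whose plate-normalised and pattern-corrected inhibition of the luciferase reporter signal at the single screening dose is 50% or more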
HIF activator: HIF pathway transcriptional activation. U2OS HRE-luciferase reporter, luminescence; normalized: DMSO 0%, desferrioxamine 100%. activation, % at 7.5 µM (by protocol). 0.32% of 300,000 active. AID 1910;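 active = mean activation of at least 10% of the iron chelator positive control signal, with at least half of replicates also reaching 10%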
NR2E3 ag-2: activates human NR2E3 receptor; 0.35% of 360,000 active; AID 602229; inhibition of corepressor binding, % at 3.98 µM; CHO-S Gal4-NCOR/VP16-NR2E3 two-hybrid, luciferase;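 active = inhibition above the mean of all tested compounds plus 3 SD, cut at about 70% in these data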;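 also: 0% = DMSO with NR2E3 transfected cells and 100% = cells lacking NR2E3 construct; higher means lower luciferase signal from less NR2E3 corepressor binding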
NR2E3 ag confirm: NR2E3 agonism confirmed in two-hybrid assay. shares compounds with NR2E3 ag-2. CHO-S mammalian two-hybrid NR2E3-NCOR, luciferase luminescence. inhibition, % at 3.98 µM. 51% of 2,300 active. AID 624378;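 active = average inhibition above a cutoff equal to the mean inhibition of all tested compounds plus one SD, cut at about 70% in these data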;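 also: 0% = DMSO in NR2E3 cells and 100% = DMSO in cells lacking NR2E3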
GAL4-VP16 luc: GAL4-VP16 reporter inhibition in NR2E3 agonist counterscreen. CHO-S GAL4-VP16 luciferase reporter, luminescence. shares compounds with NR2E3 ag-2. AID 624379. 29% of 2,300 active. inhibition, % at 3.98 µM;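 active = mean inhibition above a cutoff equal to the average over all tested compounds plus one standard deviation, cut at about 70% in these data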;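 also: luciferase from a UAS reporter driven by GAL4-VP16 transactivation; 0% = DMSO with VP16-transfected cells and 100% = DMSO with cells lacking VP16; higher means less reporter light so more repression of VP16 activity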
Active calls of the source: *; nt = no result given.

SMILES	EBV LMP1 NFkB	NR2E3 ag-1	TROY signal inh	HIF activator	NR2E3 ag-2	NR2E3 ag confirm	GAL4-VP16 luc
COc1ccc(O)c(CN2CC3CCC(CC3)C2)c1	1	nt	-4	nt	7	nt	nt
COC(=O)CCC(C)C1CCC2C3C(OC(C)=O)CC4CC(O)CCC4(C)C3CC(O)C12C (stereo not drawn)	-4	nt	3	nt	-18	nt	nt
Cc1ccc(C)c(NC(=S)c2ccccn2)c1	-9	1	-35	2	54	-20	-75
Nc1nc2c(nnn2C2CC(O)C(CO)O2)c(=O)[nH]1 (stereo not drawn)	nt	nt	17	nt	65	-2	17
CC1CC(C)C(=O)C(C(CC2CC(=O)NC(=O)C2)OC(=O)CC(=O)c2ccccc2)C1 (stereo not drawn)	52*	nt	40	nt	90*	99*	88*
COc1ccc(NC(=O)c2cc3c(CO)cnc(C)c3oc2=Nc2cccc(C)c2)c(OC)c1	-1	nt	-8	-1	-4	nt	nt
COc1ccc(OC)c(CC(=O)Nc2ccc3c(c2)c(=O)n(C)n3Cc2cccc(C(F)(F)F)c2)c1	nt	nt	9	nt	-8	nt	nt
COc1ccc(Cc2nc(C)cc(Cl)n2)cc1[N+](=O)[O-]	3	-4	8	0	-21	nt	nt
CN(C)c1nc(=NCc2ccco2)ss1	-32	-5	17	1	76*	9	-8
Cc1ccc2nc(-c3ccccn3)c(Nc3ccccc3C)n2c1	-3	-5	1	22*	94*	34	-39
NC(=O)CC(NC(=O)Cc1cccc2ccccc12)c1ccc(NC2CC3CCC2C3)c([N+](=O)[O-])c1 (stereo not drawn)	2	-1	-1	0	-45	nt	nt
CCN(CC)CC(C)(C)C(=O)/C=C/c1ccc(/C=C/C(=O)C(C)(C)CN(CC)CC)cc1	91*	nt	44	nt	103*	96*	56
Cc1cccc(CC(=O)N2CCN(C(=O)c3ccco3)CC2)c1	5	-2	-6	0	2	nt	nt
N=C1SCC(=O)N1c1ncc(Cc2ccc(F)cc2)s1	12	-2	33	-1	97*	57	22
CN=c1scc(-c2ccc([N+](=O)[O-])cc2)n1/N=C/c1ccco1	-8	0	-19	0	-22	nt	nt
c1csc(CCNc2ncnc3sc4c(c23)CCC4)c1	5	0	54*	1	93*	98*	87*
CC(C)c1cc2c(c(O)c1O)[C@@]13CCCC(C)(C)C1CC2OC3=O (stereo partly drawn)	-15	2	8	0	85*	92*	-5
COc1ccc(N2CCN(C(=O)COC(=O)c3cccc(S(=O)(=O)Nc4cccc(C)c4)c3)CC2)cc1	12	2	27	0	21	nt	nt
COc1ccc(S(=O)(=O)NCCN2CCNC2=O)cc1OC	nt	0	1	0	27	nt	nt
O=C(Nc1ccccc1)SC1CCCCC1	-16	nt	-67	nt	-100	nt	nt
Cc1cccc(OCCCC(=O)Nc2nc3ccccc3[nH]2)c1	-17	-2	-29	-1	53	72*	-18
CC1CCN(S(=O)(=O)c2ccc(Oc3ccc([N+](=O)[O-])cc3)cc2)CC1	-8	3	14	0	88*	91*	76*
COc1ccc(OC)c(NC(=S)N2CCN(C(=O)C3CCCO3)CC2)c1 (stereo not drawn)	10	nt	-24	0	4	nt	nt
CN(C)C(CNc1ccc(S(C)(=O)=O)cc1[N+](=O)[O-])Cc1ccccc1 (stereo not drawn)	7	-2	3	0	3	nt	nt
Cc1nn(-c2ccccc2)c(C)c1/C=C/C(=O)OCC(=O)Nc1ccc(S(N)(=O)=O)cc1	12	1	41	nt	2	nt	nt
SMILES	EBV LMP1 NFkB	NR2E3 ag-1	TROY signal inh	HIF activator	NR2E3 ag-2	NR2E3 ag confirm	GAL4-VP16 luc
CCc1ccccc1NC(=O)CN(C)C(=O)Cn1cnc2ccc(Cl)cc2c1=O	1	-2	-20	nt	28	nt	nt
COc1ccc(-c2nsc3c(N4CCCCC4)ncnc23)cc1	31	-6	80*	-5	57	17	-13
Cc1c(C(=O)Nc2ccc(OC(F)(F)F)cc2)sc2nc3n(c(=O)c12)CCC3	0	1	11	0	77*	88*	67
CCOC(=O)C1=CN(Cc2cccc(-c3cccnc3)c2)S(=O)(=O)N(C)C1C (stereo not drawn)	3	nt	11	nt	10	nt	nt
CCOC(=O)C1=C(C)N(C)C(=O)NC1c1c(OC)ccc2ccccc12 (stereo not drawn)	-18	-2	-46	-9	-19	nt	nt
CC1(Cc2ccc(OC(F)(F)F)cc2)C(=O)Nc2ccc(S(=O)(=O)NC3CCCCC3)cc21 (stereo not drawn)	nt	nt	52*	nt	85*	51	23
Cc1ccc(CCNC(=O)c2cccc(N3CCCC3=O)c2)cc1	-18	-4	-29	0	-17	nt	nt
Cc1ccc(S(=O)(=O)N2[C@@H](c3ccc(C(C)(C)C)cc3)C(C(=O)O)=CC[C@H]2c2cccc(Cl)c2)cc1	4	nt	81*	nt	84*	70	29
CSCCC(C(=O)Nc1c(C)cccc1C)N1CCC(Cc2ccccc2)CC1 (stereo not drawn)	nt	nt	10	nt	7	nt	nt
Cn1nnnc1Sc1ncnc2scc(-c3cccc4c3sc3ccccc34)c12	-18	nt	-9	nt	48	nt	nt
Cc1nc2c(-c3ccc(F)cc3)cnn2c(N)c1-c1ccccc1	15	2	94*	-1	77*	48	12
CNc1nc(Oc2cccc(F)c2)c2sccc2n1	nt	nt	-7	nt	-7	nt	nt
Cc1c(C(C)NC(=O)c2cc(COc3cccc4cnccc34)on2)cnn1C (stereo not drawn)	29	3	24	0	72*	53	61
Brc1ccc(-c2nnc3c4ccccc4nc(N4CCOCC4)n23)cc1	1	0	-37	0	80*	15	-21
CC(=NNC(=S)Nc1cccc(C)c1)c1ccccn1	76*	nt	-31	nt	67	-63	-22
COC(=O)Cc1c(C)c2ccc(OC3CCCCC3=O)c(C)c2oc1=O (stereo not drawn)	9	0	5	2	72*	40	42
CC[C@@]1(O)C(=O)OCc2c1cc1n(c2=O)Cc2cc3c(N)cccc3nc2-1	83*	-7	63*	17*	82*	88*	41
CCOC(=O)C1CCN(CCC(=O)Nc2ccc(F)cc2)CC1	-35	5	11	0	-20	nt	nt
COc1ccc(NS(=O)(=O)c2ccc3oc4ccccc4c3c2)cn1	-5	5	20	0	88*	76*	63
